# System: U2OS
# Experiment: Multiplex assay against U2OS
# Format: toxicity, cell-based
# Conditions: human
# Outline: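 With compound added, live cells were imaged on a CQ1 microscope at 37°C and 5% CO2; staining with Hoechst33342, BioTracker Green Microtubule Cytoskeleton Dye, MitoTracker Red and Annexin V Alexa Fluor 680 had been done at seeding. The CellPathfinder machine-learning gating scheme split cells into Hoechst high-intensity objects or normal cells, normal cells into healthy, pyknosed or fragmented nuclei, and pyknosed cells into mitotic or apoptotic. The tubulin, mitochondrial-mass and membrane-permeability phenotypes are per cents of healthy-nucleus cells.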
# [1] = 12 h, 1 µM, compound concentration 1 uM, replicate 1
# [2] = 12 h, 1 µM, compound concentration 1 uM, replicate 2
# [3] = 12 h, 10 µM, compound concentration 10 uM, replicate 1
# [4] = 12 h, 10 µM, compound concentration 10 uM, replicate 2
# [5] = 24 h, 1 µM, compound concentration 1 uM, replicate 1
# [6] = 24 h, 1 µM, compound concentration 1 uM, replicate 2
# [7] = 24 h, 10 µM, compound concentration 10 uM, replicate 1
# [8] = 24 h, 10 µM, compound concentration 10 uM, replicate 2
# [9] = 48 h, 1 µM, compound concentration 1 uM, replicate 1
# [10] = 48 h, 1 µM, compound concentration 1 uM, replicate 2
# [11] = 48 h, 10 µM, compound concentration 10 uM, replicate 1
# [12] = 48 h, 10 µM, compound concentration 10 uM, replicate 2
compound,measurement,setting,value
COCCCN1CCC(NC(=O)c2cc(Cl)c(N)c3c2OCC3)CC1 [PRUCALOPRIDE],Population Apoptotic (%),[1],84%
same,Population Fragmented Nuclei (%),[1],30%
same,Population Healthy Nuclei (%),[1],63%
same,Population Hoechst High Intensity Objects (%),[1],1%
same,Population Membrane Permeable-Phenotype (%),[1],7%
same,Population Mitochondria Different-Phenotype (%),[1],3%
same,Population Mitotic Cells (%),[1],15%
same,Population Normal (%),[1],98%
same,Population Pyknosed Nuclei (%),[1],6%
same,Population Tubulin-Different-Phenotype (%),[1],4%
same,Total Cell Count,[1],207
same,Population Apoptotic (%),[2],87%
same,Population Fragmented Nuclei (%),[2],21%
same,Population Healthy Nuclei (%),[2],71%
same,Population Hoechst High Intensity Objects (%),[2],0%
same,Population Membrane Permeable-Phenotype (%),[2],12%
same,Population Mitochondria Different-Phenotype (%),[2],7%
same,Population Mitotic Cells (%),[2],12%
same,Population Normal (%),[2],99%
same,Population Pyknosed Nuclei (%),[2],7%
same,Population Tubulin-Different-Phenotype (%),[2],8%
same,Total Cell Count,[2],110
same,Population Apoptotic (%),[3],68%
same,Population Fragmented Nuclei (%),[3],22%
same,Population Healthy Nuclei (%),[3],63%
same,Population Hoechst High Intensity Objects (%),[3],3%
same,Population Membrane Permeable-Phenotype (%),[3],4%
same,Population Mitochondria Different-Phenotype (%),[3],0%
same,Population Mitotic Cells (%),[3],31%
same,Population Normal (%),[3],96%
same,Population Pyknosed Nuclei (%),[3],13%
same,Population Tubulin-Different-Phenotype (%),[3],2%
same,Total Cell Count,[3],238
same,Population Apoptotic (%),[4],47%
same,Population Fragmented Nuclei (%),[4],13%
same,Population Healthy Nuclei (%),[4],73%
same,Population Hoechst High Intensity Objects (%),[4],2%
same,Population Membrane Permeable-Phenotype (%),[4],1%
same,Population Mitochondria Different-Phenotype (%),[4],1%
same,Population Mitotic Cells (%),[4],52%
same,Population Normal (%),[4],97%
same,Population Pyknosed Nuclei (%),[4],12%
same,Population Tubulin-Different-Phenotype (%),[4],1%
same,Total Cell Count,[4],140
same,Population Apoptotic (%),[5],80%
same,Population Fragmented Nuclei (%),[5],26%
same,Population Healthy Nuclei (%),[5],65%
same,Population Hoechst High Intensity Objects (%),[5],2%
same,Population Membrane Permeable-Phenotype (%),[5],5%
same,Population Mitochondria Different-Phenotype (%),[5],3%
same,Population Mitotic Cells (%),[5],20%
same,Population Normal (%),[5],97%
same,Population Pyknosed Nuclei (%),[5],8%
same,Population Tubulin-Different-Phenotype (%),[5],5%
same,Total Cell Count,[5],247
same,Population Fragmented Nuclei (%),[6],23%
same,Population Healthy Nuclei (%),[6],69%
same,Population Hoechst High Intensity Objects (%),[6],1%
same,Population Membrane Permeable-Phenotype (%),[6],8%
same,Population Mitochondria Different-Phenotype (%),[6],4%
same,Population Normal (%),[6],98%
same,Population Pyknosed Nuclei (%),[6],7%
same,Population Tubulin-Different-Phenotype (%),[6],7%
same,Total Cell Count,[6],132
same,Population Apoptotic (%),[7],87%
same,Population Fragmented Nuclei (%),[7],23%
same,Population Healthy Nuclei (%),[7],64%
same,Population Hoechst High Intensity Objects (%),[7],4%
same,Population Membrane Permeable-Phenotype (%),[7],5%
same,Population Mitochondria Different-Phenotype (%),[7],2%
same,Population Mitotic Cells (%),[7],12%
same,Population Normal (%),[7],95%
same,Population Pyknosed Nuclei (%),[7],12%
same,Population Tubulin-Different-Phenotype (%),[7],4%
same,Total Cell Count,[7],280
same,Population Apoptotic (%),[8],77%
same,Population Fragmented Nuclei (%),[8],12%
same,Population Healthy Nuclei (%),[8],76%
same,Population Hoechst High Intensity Objects (%),[8],1%
same,Population Membrane Permeable-Phenotype (%),[8],3%
same,Population Mitotic Cells (%),[8],22%
same,Population Normal (%),[8],98%
same,Population Pyknosed Nuclei (%),[8],11%
same,Population Tubulin-Different-Phenotype (%),[8],3%
same,Total Cell Count,[8],161
same,Population Apoptotic (%),[9],85%
same,Population Fragmented Nuclei (%),[9],20%
same,Population Healthy Nuclei (%),[9],73%
same,Population Hoechst High Intensity Objects (%),[9],3%
same,Population Membrane Permeable-Phenotype (%),[9],3%
same,Population Mitochondria Different-Phenotype (%),[9],1%
same,Population Mitotic Cells (%),[9],14%
same,Population Normal (%),[9],96%
same,Population Pyknosed Nuclei (%),[9],6%
same,Population Tubulin-Different-Phenotype (%),[9],3%
same,Total Cell Count,[9],352
same,Population Apoptotic (%),[10],86%
same,Population Healthy Nuclei (%),[10],67%
same,Population Hoechst High Intensity Objects (%),[10],2%
same,Population Membrane Permeable-Phenotype (%),[10],11%
same,Population Mitochondria Different-Phenotype (%),[10],6%
same,Population Mitotic Cells (%),[10],13%
same,Population Normal (%),[10],97%
same,Population Pyknosed Nuclei (%),[10],11%
same,Population Tubulin-Different-Phenotype (%),[10],9%
same,Total Cell Count,[10],199
same,Population Apoptotic (%),[11],88%
same,Population Fragmented Nuclei (%),[11],17%
same,Population Healthy Nuclei (%),[11],69%
same,Population Hoechst High Intensity Objects (%),[11],1%
same,Population Membrane Permeable-Phenotype (%),[11],5%
same,Population Mitochondria Different-Phenotype (%),[11],2%
same,Population Mitotic Cells (%),[11],11%
same,Population Normal (%),[11],98%
same,Population Pyknosed Nuclei (%),[11],12%
same,Population Tubulin-Different-Phenotype (%),[11],2%
same,Total Cell Count,[11],347
same,Population Apoptotic (%),[12],90%
same,Population Fragmented Nuclei (%),[12],11%
same,Population Healthy Nuclei (%),[12],79%
same,Population Membrane Permeable-Phenotype (%),[12],3%
same,Population Mitochondria Different-Phenotype (%),[12],3%
same,Population Mitotic Cells (%),[12],9%
same,Population Pyknosed Nuclei (%),[12],9%
same,Population Tubulin-Different-Phenotype (%),[12],1%
same,Total Cell Count,[12],245
CC(C)(C)c1ccc(CSc2cnn(C(C)(C)C)c(=O)c2Cl)cc1 [PYRIDABEN],Population Apoptotic (%),[1],79%
same,Population Fragmented Nuclei (%),[1],28%
same,Population Healthy Nuclei (%),[1],61%
same,Population Hoechst High Intensity Objects (%),[1],3%
same,Population Membrane Permeable-Phenotype (%),[1],3%
same,Population Mitochondria Different-Phenotype (%),[1],1%
same,Population Mitotic Cells (%),[1],20%
same,Population Normal (%),[1],97%
same,Population Pyknosed Nuclei (%),[1],9%
same,Population Tubulin-Different-Phenotype (%),[1],2%
same,Total Cell Count,[1],267
same,Population Apoptotic (%),[2],63%
same,Population Fragmented Nuclei (%),[2],11%
same,Population Healthy Nuclei (%),[2],81%
same,Population Hoechst High Intensity Objects (%),[2],0%
same,Population Membrane Permeable-Phenotype (%),[2],4%
same,Population Mitotic Cells (%),[2],36%
same,Population Normal (%),[2],99%
same,Population Pyknosed Nuclei (%),[2],7%
same,Population Tubulin-Different-Phenotype (%),[2],3%
same,Total Cell Count,[2],152
same,Population Apoptotic (%),[3],83%
same,Population Fragmented Nuclei (%),[3],28%
same,Population Healthy Nuclei (%),[3],57%
same,Population Hoechst High Intensity Objects (%),[3],1%
same,Population Membrane Permeable-Phenotype (%),[3],5%
same,Population Mitochondria Different-Phenotype (%),[3],5%
same,Population Mitotic Cells (%),[3],16%
same,Population Normal (%),[3],98%
same,Population Pyknosed Nuclei (%),[3],14%
same,Population Tubulin-Different-Phenotype (%),[3],3%
same,Total Cell Count,[3],209
same,Population Apoptotic (%),[4],87%
same,Population Fragmented Nuclei (%),[4],15%
same,Population Healthy Nuclei (%),[4],73%
same,Population Hoechst High Intensity Objects (%),[4],0%
same,Population Mitochondria Different-Phenotype (%),[4],2%
same,Population Mitotic Cells (%),[4],12%
same,Population Normal (%),[4],100%
same,Population Pyknosed Nuclei (%),[4],11%
same,Population Tubulin-Different-Phenotype (%),[4],2%
same,Total Cell Count,[4],141
same,Population Apoptotic (%),[5],83%
same,Population Fragmented Nuclei (%),[5],28%
same,Population Healthy Nuclei (%),[5],58%
same,Population Hoechst High Intensity Objects (%),[5],1%
same,Population Membrane Permeable-Phenotype (%),[5],4%
same,Population Mitochondria Different-Phenotype (%),[5],1%
same,Population Mitotic Cells (%),[5],16%
same,Population Normal (%),[5],98%
same,Population Pyknosed Nuclei (%),[5],13%
same,Population Tubulin-Different-Phenotype (%),[5],1%
same,Total Cell Count,[5],286
same,Population Apoptotic (%),[6],100%
same,Population Fragmented Nuclei (%),[6],19%
same,Population Healthy Nuclei (%),[6],75%
same,Population Hoechst High Intensity Objects (%),[6],2%
same,Population Membrane Permeable-Phenotype (%),[6],3%
same,Population Mitotic Cells (%),[6],0%
same,Population Normal (%),[6],97%
same,Population Pyknosed Nuclei (%),[6],5%
same,Total Cell Count,[6],186
same,Population Apoptotic (%),[7],80%
same,Population Fragmented Nuclei (%),[7],22%
same,Population Healthy Nuclei (%),[7],61%
same,Population Hoechst High Intensity Objects (%),[7],2%
same,Population Membrane Permeable-Phenotype (%),[7],8%
same,Population Mitochondria Different-Phenotype (%),[7],3%
same,Population Mitotic Cells (%),[7],19%
same,Population Normal (%),[7],97%
same,Population Pyknosed Nuclei (%),[7],15%
same,Population Tubulin-Different-Phenotype (%),[7],6%
same,Total Cell Count,[7],234
same,Population Fragmented Nuclei (%),[8],19%
same,Population Healthy Nuclei (%),[8],68%
same,Population Hoechst High Intensity Objects (%),[8],1%
same,Population Membrane Permeable-Phenotype (%),[8],6%
same,Population Mitochondria Different-Phenotype (%),[8],1%
same,Population Mitotic Cells (%),[8],20%
same,Population Normal (%),[8],98%
same,Population Pyknosed Nuclei (%),[8],12%
same,Population Tubulin-Different-Phenotype (%),[8],2%
same,Total Cell Count,[8],167
same,Population Apoptotic (%),[9],76%
same,Population Fragmented Nuclei (%),[9],26%
same,Population Healthy Nuclei (%),[9],63%
same,Population Hoechst High Intensity Objects (%),[9],3%
same,Population Membrane Permeable-Phenotype (%),[9],6%
same,Population Mitochondria Different-Phenotype (%),[9],3%
same,Population Mitotic Cells (%),[9],23%
same,Population Normal (%),[9],96%
same,Population Pyknosed Nuclei (%),[9],9%
same,Population Tubulin-Different-Phenotype (%),[9],3%
same,Total Cell Count,[9],361
same,Population Apoptotic (%),[10],84%
same,Population Fragmented Nuclei (%),[10],19%
same,Population Healthy Nuclei (%),[10],70%
same,Population Hoechst High Intensity Objects (%),[10],6%
same,Population Membrane Permeable-Phenotype (%),[10],5%
same,Population Mitotic Cells (%),[10],15%
same,Population Normal (%),[10],93%
same,Population Tubulin-Different-Phenotype (%),[10],2%
same,Total Cell Count,[10],212
same,Population Apoptotic (%),[11],90%
same,Population Fragmented Nuclei (%),[11],20%
same,Population Healthy Nuclei (%),[11],64%
same,Population Hoechst High Intensity Objects (%),[11],4%
same,Population Membrane Permeable-Phenotype (%),[11],9%
same,Population Mitochondria Different-Phenotype (%),[11],4%
same,Population Mitotic Cells (%),[11],10%
same,Population Normal (%),[11],95%
same,Population Pyknosed Nuclei (%),[11],14%
same,Population Tubulin-Different-Phenotype (%),[11],6%
same,Total Cell Count,[11],280
same,Population Apoptotic (%),[12],95%
same,Population Fragmented Nuclei (%),[12],16%
same,Population Healthy Nuclei (%),[12],70%
same,Population Hoechst High Intensity Objects (%),[12],3%
same,Population Membrane Permeable-Phenotype (%),[12],5%
same,Population Mitochondria Different-Phenotype (%),[12],6%
same,Population Mitotic Cells (%),[12],4%
same,Population Normal (%),[12],96%
same,Population Pyknosed Nuclei (%),[12],13%
same,Population Tubulin-Different-Phenotype (%),[12],4%
same,Total Cell Count,[12],191

# From ChEMBL document CHEMBL5058577, “EUbOPEN Chemogenomics Library 2 (Multiplex)” (2022)
